# Calls of active or inactive are those of the source. No cut-off for these calls is given here.
# Columns and labels:
# [1] = test system: Cladosporium cucumerinum; assay: Antifungal activity against Cladosporium cucumerinum at 10 ug/spot after 2 to 3 days; format: functional, organism-based
# Method in brief: (§1)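 TLC bioautography: geometric dilutions made from freshly prepared stocks (1-10 mg mL^-1) in a suitable solvent, 10 µL spotted per TLC plate. Plates then sprayed with C. cucumerinum (DSM 62122) or A. flavus (BAFC 589) suspended in nutritive medium, incubated 2-3 days in a moist glass box. Read-out: diameter (mm) of clear inhibition zones against dark gray background; benomyl reference.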
# [2] = test system: Cladosporium cucumerinum; assay: Antifungal activity against Cladosporium cucumerinum at 20 to 60 ug/spot after 2 to 3 days; format: functional; method in brief: as §1
# [3] = test system: Aspergillus flavus; assay: Antifungal activity against Aspergillus flavus at 20 to 60 ug/spot after 2 to 3 days; format: functional; method in brief: as §1
# [4] = test system: Aspergillus flavus; assay: Antifungal activity against Aspergillus flavus at 5 to 10 ug/spot after 2 to 3 days; format: functional; method in brief: as §1
# [5] = test system: Cladosporium cucumerinum; assay: Antifungal activity against Cladosporium cucumerinum at 5 ug/spot after 2 to 3 days; format: functional
# Method in brief: (§2)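 TLC bioautography. Geometric dilutions were made from freshly prepared stock solutions (1-10 mg mL^-1) in a suitable solvent and spotted onto TLC plates. The read-out was the diameter (mm) of clear inhibition zones against a dark grey background.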
# [6] = test system: Aspergillus flavus; assay: Antifungal activity against Aspergillus flavus at 5 ug/spot after 2 to 3 days; format: functional; method in brief: as §2
# [7] = test system: Cladosporium cucumerinum; assay: Antifungal activity against Cladosporium cucumerinum at 10 to 60 ug/spot after 2 to 3 days; format: functional; method in brief: as §1
SMILES,Activity [1],inhibition zone (IZ) [3] [mm],Activity [4],Activity [7],Activity [2],Activity [3],inhibition zone (IZ) [7] [mm],inhibition zone (IZ) [4] [mm],also measured
C[C@H](/C=C/[C@@H](C)[C@H]1C[C@@H](O)[C@@H]2[C@]1(C)CC[C@@H]1[C@@]3(C)CC[C@H](O[C@@H]4OC[C@@H](O)[C@H](O)[C@H]4O)C[C@@H]3[C@@H](O)C[C@]12O)[C@H](C)C(=O)NCCS(=O)(=O)[O-].[Na+] [MINUTOSIDE B],inactive,5,inactive,–,–,–,–,–,inhibition zone (IZ) [2]: 3 mm
CCCCNC(=O)n1c(NC(=O)OC)nc2ccccc21 [BENOMYL],–,–,–,–,–,–,–,–,inhibition zone (IZ) [5]: 15 mm; inhibition zone (IZ) [6]: 14 mm
CC(C)[C@H](CC[C@@H](C)[C@H]1C[C@@H](O)[C@@H]2[C@]1(C)CC[C@@H]1[C@@]3(C)CC[C@H](O)C[C@@H]3[C@@H](O)C[C@]12O)O[C@@H]1OC[C@@H](O)[C@H](O)[C@H]1O,inactive,–,inactive,inactive,inactive,inactive,–,–,–
CC(C)[C@H](/C=C/[C@@H](C)[C@H]1C[C@@H](O)[C@@H]2[C@]1(C)CC[C@@H]1[C@@]3(C)CC[C@H](O)C[C@@H]3[C@@H](O)C[C@]12O)O[C@@H]1OC[C@@H](O)[C@H](O)[C@H]1O,inactive,–,inactive,inactive,inactive,inactive,–,–,–
CC(C)[C@H](/C=C/[C@@H](C)[C@H]1C[C@@H](O)[C@@H]2[C@]1(C)CC[C@@H]1[C@@]3(C)CC[C@H](OS(=O)(=O)[O-])C[C@@H]3[C@@H](O)C[C@]12O)O[C@@H]1OC[C@@H](O)[C@H](O)[C@H]1O.[Na+] [MINUTOSIDE A],–,5,–,–,–,–,7,5,–
CC(C)[C@H](CC[C@@H](C)[C@H]1C[C@@H](O)[C@@H]2[C@]1(C)CC[C@@H]1[C@@]3(C)CC[C@H](OS(=O)(=O)O)C[C@@H]3[C@@H](O)C[C@]12O)O[C@@H]1OC[C@@H](O)[C@H](O)[C@H]1O [PYCNOPODIOSIDE B],–,5,–,–,–,–,7,5,–
